According to ChEMBL document CHEMBL4680371, “Design and Structure-Activity Relationship of a Potent Furin Inhibitor Derived from Influenza Hemagglutinin” (ACS Med Chem Lett, 2021):
Where a SMILES comes first, the peptide text is derived from it. [ ]: non-standard residue; d: D form. Abu = CC[C@H](N)C(=O)O

Molecular target: Furin (Homo sapiens, UniProt P09958)
Experiment: Inhibition of recombinant soluble human furin using pyroGlu-Arg-Thr-Lys-Arg-methyl-coumaryl-7-amide as substrate measured after 1 hr
How it was run: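 Soluble human recombinant furin was tested in a competitive kinetic assay. Ki is reported as the mean ± SD of at least two independent experiments.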

Furin, sequence (P09958 whole entry): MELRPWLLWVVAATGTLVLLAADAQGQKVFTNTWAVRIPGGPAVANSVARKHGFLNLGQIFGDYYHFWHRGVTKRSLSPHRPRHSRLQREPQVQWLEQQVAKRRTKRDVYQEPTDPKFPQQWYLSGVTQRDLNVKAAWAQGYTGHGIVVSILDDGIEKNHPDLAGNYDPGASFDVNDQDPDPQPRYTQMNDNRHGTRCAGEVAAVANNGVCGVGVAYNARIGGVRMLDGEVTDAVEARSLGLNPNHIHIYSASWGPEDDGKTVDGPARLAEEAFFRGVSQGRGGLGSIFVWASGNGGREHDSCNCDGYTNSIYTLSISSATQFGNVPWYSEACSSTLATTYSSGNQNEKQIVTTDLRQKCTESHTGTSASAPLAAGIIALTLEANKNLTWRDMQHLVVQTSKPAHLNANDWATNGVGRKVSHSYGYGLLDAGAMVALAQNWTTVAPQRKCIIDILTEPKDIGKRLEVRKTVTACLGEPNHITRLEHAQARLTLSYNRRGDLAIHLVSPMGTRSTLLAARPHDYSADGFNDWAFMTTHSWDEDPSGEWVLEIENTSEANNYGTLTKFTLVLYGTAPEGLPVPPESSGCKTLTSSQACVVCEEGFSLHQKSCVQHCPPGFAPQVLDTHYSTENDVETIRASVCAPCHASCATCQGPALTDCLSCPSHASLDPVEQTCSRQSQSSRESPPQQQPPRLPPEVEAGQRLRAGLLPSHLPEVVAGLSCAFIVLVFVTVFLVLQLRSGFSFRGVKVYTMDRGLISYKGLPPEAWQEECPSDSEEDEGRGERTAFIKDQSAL

| SMILES | Ki [nM] |
| --- | --- |
| CC(=O)N[C@@H](CCCNC(=N)N)C(=O)N[C@H](C(=O)N[C@@H](CCCNC(=N)N)C(=O)N[C@@H](CCCNC(=N)N)C(=O)N[C@@H](CCCNC(=N)N)C(=O)N[C@@H](CCCCN)C(=O)N[C@@H](CCCCN)C(=O)N[C@@H](CCCNC(=N)N)C(=O)N[C@H](C(N)=O)[C@@H](C)O)C(C)C | 16 |
| CC(=O)N[C@@H](CCCNC(=N)N)C(=O)N[C@@H](C)C(=O)N[C@H](C(=O)N[C@@H](CCCNC(=N)N)C(=O)N[C@@H](CCCNC(=N)N)C(=O)N[C@@H](CCCCN)C(=O)N[C@@H](CCCCN)C(=O)N[C@@H](CCCNC(=N)N)C(=O)N[C@H](C(N)=O)[C@@H](C)O)[C@@H](C)O | 28 |
| CC(=O)N[C@@H](CCCNC(=N)N)C(=O)N[C@@H](C)C(=O)N[C@@H](CCCCN)C(=O)N[C@@H](CCCNC(=N)N)C(=O)N[C@@H](CCCNC(=N)N)C(=O)N[C@@H](CCCCN)C(=O)N[C@@H](CCCCN)C(=O)N[C@@H](CCCNC(=N)N)C(=O)N[C@H](C(N)=O)[C@@H](C)O | 15 |
| CC(=O)N[C@@H](CC(C)C)C(=O)N[C@@H](C)C(=O)N[C@@H](CCCNC(=N)N)C(=O)N[C@@H](CCCNC(=N)N)C(=O)N[C@@H](CCCNC(=N)N)C(=O)N[C@@H](CCCCN)C(=O)N[C@@H](CCCCN)C(=O)N[C@@H](CCCNC(=N)N)C(=O)N[C@H](C(N)=O)[C@@H](C)O | 12 |
| CSCC[C@H](NC(C)=O)C(=O)N[C@@H](C)C(=O)N[C@@H](CCCNC(=N)N)C(=O)N[C@@H](CCCNC(=N)N)C(=O)N[C@@H](CCCNC(=N)N)C(=O)N[C@@H](CCCCN)C(=O)N[C@@H](CCCCN)C(=O)N[C@@H](CCCNC(=N)N)C(=O)N[C@H](C(N)=O)[C@@H](C)O | 12 |
| CC(=O)N[C@H](CO)C(=O)N[C@@H](C)C(=O)N[C@@H](CCCNC(=N)N)C(=O)N[C@@H](CCCNC(=N)N)C(=O)N[C@@H](CCCNC(=N)N)C(=O)N[C@@H](CCCCN)C(=O)N[C@@H](CCCCN)C(=O)N[C@@H](CCCNC(=N)N)C(=O)N[C@H](C(N)=O)[C@@H](C)O | 11 |
| CSCC[C@H](NC(=O)[C@H](CCCNC(=N)N)NC(=O)[C@H](C)NC(=O)[C@H](CCCNC(=N)N)NC(C)=O)C(=O)N[C@@H](CCCNC(=N)N)C(=O)N[C@@H](CCCCN)C(=O)N[C@@H](CCCCN)C(=O)N[C@@H](CCCNC(=N)N)C(=O)N[C@H](C(N)=O)[C@@H](C)O | 16 |
| CC(=O)N[C@@H](CCCNC(=N)N)C(=O)N[C@@H](C)C(=O)N[C@@H](CCCNC(=N)N)C(=O)NCC(=O)N[C@@H](CCCNC(=N)N)C(=O)N[C@@H](CCCCN)C(=O)N[C@@H](CCCCN)C(=O)N[C@@H](CCCNC(=N)N)C(=O)N[C@H](C(N)=O)[C@@H](C)O | 36 |
| CC[C@H](NC(C)=O)C(=O)N[C@@H](C)C(=O)N[C@@H](CCCNC(=N)N)C(=O)N[C@H](C(=O)N[C@@H](CCCNC(=N)N)C(=O)N[C@@H](CCCCN)C(=O)N[C@@H](CCCCN)C(=O)N[C@@H](CCCNC(=N)N)C(=O)N[C@H](C(N)=O)[C@@H](C)O)[C@@H](C)CC (Ac-[Abu]ARIRKKRT-NH2) | 6 |
| CC(=O)N[C@@H](CCCNC(=N)N)C(=O)N[C@@H](C)C(=O)N[C@@H](CCCNC(=N)N)C(=O)N[C@@H](CC(=O)O)C(=O)N[C@@H](CCCNC(=N)N)C(=O)N[C@@H](CCCCN)C(=O)N[C@@H](CCCCN)C(=O)N[C@@H](CCCNC(=N)N)C(=O)N[C@H](C(N)=O)[C@@H](C)O | 130 |
| CC(=O)N1CCC[C@H]1C(=O)N[C@@H](C)C(=O)N[C@@H](CCCNC(=N)N)C(=O)N[C@@H](CCCNC(=N)N)C(=O)N[C@@H](CCCNC(=N)N)C(=O)N[C@@H](CCCCN)C(=O)N[C@@H](CCCCN)C(=O)N[C@@H](CCCNC(=N)N)C(=O)N[C@H](C(N)=O)[C@@H](C)O | 10 |
| CC[C@H](NC(=O)[C@H](CCCNC(=N)N)NC(=O)[C@H](C)NC(=O)CNC(C)=O)C(=O)N[C@@H](CCCNC(=N)N)C(=O)N[C@@H](CCCCN)C(=O)N[C@@H](CCCCN)C(=O)N[C@@H](CCCNC(=N)N)C(=O)N[C@H](C(N)=O)[C@@H](C)O (Ac-GAR[Abu]RKKRT-NH2) | 10 |
| CC(=O)N[C@@H](CCCNC(=N)N)C(=O)N[C@@H](C)C(=O)N[C@@H](CCCNC(=N)N)C(=O)NC(C)(C)C(=O)N[C@@H](CCCNC(=N)N)C(=O)N[C@@H](CCCCN)C(=O)N[C@@H](CCCCN)C(=O)N[C@@H](CCCNC(=N)N)C(=O)N[C@H](C(N)=O)[C@@H](C)O | 34 |
| CC(=O)NCC(=O)N[C@@H](C)C(=O)N[C@@H](CCCNC(=N)N)C(=O)N[C@@H](CCCNC(=N)N)C(=O)N[C@@H](CCCNC(=N)N)C(=O)N[C@@H](CCCCN)C(=O)N[C@@H](CCCCN)C(=O)N[C@@H](CCCNC(=N)N)C(=O)N[C@H](C(N)=O)[C@@H](C)O | 11 |
| CC(=O)N[C@@H](CCCNC(=N)N)C(=O)N[C@H](C(=O)N[C@@H](CCCNC(=N)N)C(=O)N[C@@H](CCCNC(=N)N)C(=O)N[C@@H](CCCNC(=N)N)C(=O)N[C@@H](CCCCN)C(=O)N[C@@H](CCCCN)C(=O)N[C@@H](CCCNC(=N)N)C(=O)N[C@H](C(N)=O)[C@@H](C)O)[C@@H](C)O | 16 |
| CC(=O)N[C@@H](CCCNC(=N)N)C(=O)N[C@@H](C)C(=O)N[C@@H](CO)C(=O)N[C@@H](CCCNC(=N)N)C(=O)N[C@@H](CCCNC(=N)N)C(=O)N[C@@H](CCCCN)C(=O)N[C@@H](CCCCN)C(=O)N[C@@H](CCCNC(=N)N)C(=O)N[C@H](C(N)=O)[C@@H](C)O | 29 |

| SMILES | Ki [nM] |
| --- | --- |
| CC(=O)N[C@@H](CCCNC(=N)N)C(=O)N[C@@H](C)C(=O)N[C@@H](CCCNC(=N)N)C(=O)N[C@@H](Cc1c[nH]c2ccccc12)C(=O)N[C@@H](CCCNC(=N)N)C(=O)N[C@@H](CCCCN)C(=O)N[C@@H](CCCCN)C(=O)N[C@@H](CCCNC(=N)N)C(=O)N[C@H](C(N)=O)[C@@H](C)O | 47 |
| CC(=O)N[C@@H](CCCNC(=N)N)C(=O)N[C@@H](CCCNC(=N)N)C(=O)N[C@@H](CCCNC(=N)N)C(=O)N[C@@H](CCCNC(=N)N)C(=O)N[C@@H](CCCNC(=N)N)C(=O)N[C@@H](CCCCN)C(=O)N[C@@H](CCCCN)C(=O)N[C@@H](CCCNC(=N)N)C(=O)N[C@H](C(N)=O)[C@@H](C)O | 23 |
| CC(=O)N[C@@H](CCCNC(=N)N)C(=O)N[C@@H](CCC(N)=O)C(=O)N[C@@H](CCCNC(=N)N)C(=O)N[C@@H](CCCNC(=N)N)C(=O)N[C@@H](CCCNC(=N)N)C(=O)N[C@@H](CCCCN)C(=O)N[C@@H](CCCCN)C(=O)N[C@@H](CCCNC(=N)N)C(=O)N[C@H](C(N)=O)[C@@H](C)O | 19 |
| CCCC[C@H](NC(=O)[C@H](CCCNC(=N)N)NC(=O)[C@H](C)NC(=O)[C@H](CCCNC(=N)N)NC(C)=O)C(=O)N[C@@H](CCCNC(=N)N)C(=O)N[C@@H](CCCCN)C(=O)N[C@@H](CCCCN)C(=O)N[C@@H](CCCNC(=N)N)C(=O)N[C@H](C(N)=O)[C@@H](C)O | 19 |
| CC(=O)N[C@@H](CCCNC(=N)N)C(=O)N[C@@H](C)C(=O)N[C@@H](Cc1c[nH]c2ccccc12)C(=O)N[C@@H](CCCNC(=N)N)C(=O)N[C@@H](CCCNC(=N)N)C(=O)N[C@@H](CCCCN)C(=O)N[C@@H](CCCCN)C(=O)N[C@@H](CCCNC(=N)N)C(=O)N[C@H](C(N)=O)[C@@H](C)O | 97 |
| CC[C@H](C)[C@H](NC(=O)[C@H](CCCNC(=N)N)NC(=O)[C@H](C)NC(=O)[C@H](CCC(N)=O)NC(C)=O)C(=O)N[C@@H](CCCNC(=N)N)C(=O)N[C@@H](CCCCN)C(=O)N[C@@H](CCCCN)C(=O)N[C@@H](CCCNC(=N)N)C(=O)N[C@H](C(N)=O)[C@@H](C)O (Ac-QARIRKKRT-NH2) | 9 |
| CC(=O)N[C@@H](Cc1ccc(O)cc1)C(=O)N[C@@H](C)C(=O)N[C@@H](CCCNC(=N)N)C(=O)N[C@@H](CCCNC(=N)N)C(=O)N[C@@H](CCCNC(=N)N)C(=O)N[C@@H](CCCCN)C(=O)N[C@@H](CCCCN)C(=O)N[C@@H](CCCNC(=N)N)C(=O)N[C@H](C(N)=O)[C@@H](C)O | 18 |
| CC(=O)N[C@@H](CCCNC(=N)N)C(=O)N[C@@H](C)C(=O)N[C@@H](CCCNC(=N)N)C(=O)N[C@@H](C)C(=O)N[C@@H](CCCNC(=N)N)C(=O)N[C@@H](CCCCN)C(=O)N[C@@H](CCCCN)C(=O)N[C@@H](CCCNC(=N)N)C(=O)N[C@H](C(N)=O)[C@@H](C)O | 11 |
| CC(=O)N[C@@H](C)C(=O)N[C@H](C(=O)N[C@@H](CCCNC(=N)N)C(=O)N[C@@H](CCCNC(=N)N)C(=O)N[C@@H](CCCNC(=N)N)C(=O)N[C@@H](CCCCN)C(=O)N[C@@H](CCCCN)C(=O)N[C@@H](CCCNC(=N)N)C(=O)N[C@H](C(N)=O)[C@@H](C)O)C(C)C (Ac-AVRRRKKRT-NH2) | 10 |
| CC(=O)N[C@@H](C)C(=O)N[C@@H](Cc1c[nH]c2ccccc12)C(=O)N[C@@H](CCCNC(=N)N)C(=O)N[C@@H](CCCNC(=N)N)C(=O)N[C@@H](CCCNC(=N)N)C(=O)N[C@@H](CCCCN)C(=O)N[C@@H](CCCCN)C(=O)N[C@@H](CCCNC(=N)N)C(=O)N[C@H](C(N)=O)[C@@H](C)O (Ac-AWRRRKKRT-NH2) | 30 |
| CC(=O)N[C@@H](CO)C(=O)N[C@@H](C)C(=O)N[C@@H](CCCNC(=N)N)C(=O)N[C@@H](CCCNC(=N)N)C(=O)N[C@@H](CCCNC(=N)N)C(=O)N[C@@H](CCCCN)C(=O)N[C@@H](CCCCN)C(=O)N[C@@H](CCCNC(=N)N)C(=O)N[C@H](C(N)=O)[C@@H](C)O | 11 |
| CC[C@H](NC(=O)[C@H](CCCNC(=N)N)NC(=O)[C@H](C)NC(=O)[C@@H](CO)NC(C)=O)C(=O)N[C@@H](CCCNC(=N)N)C(=O)N[C@@H](CCCCN)C(=O)N[C@@H](CCCCN)C(=O)N[C@@H](CCCNC(=N)N)C(=O)N[C@H](C(N)=O)[C@@H](C)O | 15 |
| CC(=O)N[C@@H](CCCNC(=N)N)C(=O)N[C@@H](C)C(=O)N[C@@H](CCCNC(=N)N)C(=O)N[C@@H](CC(C)C)C(=O)N[C@@H](CCCNC(=N)N)C(=O)N[C@@H](CCCCN)C(=O)N[C@@H](CCCCN)C(=O)N[C@@H](CCCNC(=N)N)C(=O)N[C@H](C(N)=O)[C@@H](C)O | 11 |
| CC(=O)N[C@@H](CCCNC(=N)N)C(=O)NCC(=O)N[C@@H](CCCNC(=N)N)C(=O)N[C@@H](CCCNC(=N)N)C(=O)N[C@@H](CCCNC(=N)N)C(=O)N[C@@H](CCCCN)C(=O)N[C@@H](CCCCN)C(=O)N[C@@H](CCCNC(=N)N)C(=O)N[C@H](C(N)=O)[C@@H](C)O | 17 |
| CC(=O)N1CCC[C@@H]1C(=O)N[C@@H](C)C(=O)N[C@@H](CCCNC(=N)N)C(=O)N[C@@H](CCCNC(=N)N)C(=O)N[C@@H](CCCNC(=N)N)C(=O)N[C@@H](CCCCN)C(=O)N[C@@H](CCCCN)C(=O)N[C@@H](CCCNC(=N)N)C(=O)N[C@H](C(N)=O)[C@@H](C)O | 13 |
